Experimental data published in ChEMBL document CHEMBL4219162, “Adamantane amine-linked chloroquinoline derivatives as chloroquine resistance modulating agents in Plasmodium falciparum” (Bioorg Med Chem Lett, 2018).

Assays:
[1] = Selectivity index, ratio of IC50 for CHO cells to IC50 for chloroquine-resistant Plasmodium falciparum K1 infected in normal type A human erythrocytes; assay type: toxicity, cell-based; conditions: Chinese hamster; read-out: Ratio IC50
Method in brief: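 Selectivity index computed as IC50 in Chinese hamster ovary cells, measured by MTT reduction to formazan, divided by IC50 against K1 from the pLDH assay.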

[2] = system: Plasmodium falciparum; test: Antimalarial activity against chloroquine-sensitive Plasmodium falciparum NF54 infected in normal type A human erythrocytes incubated for 72 hrs by spectrophotometry based parasite lactate dehydrogenase assay; assay type: functional, organism-based; conditions: NF54, 72 h
Method in brief: (§1)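 Modified parasite lactate dehydrogenase (pLDH) assay run in parallel on CQ-sensitive NF54 and CQ-resistant K1 strains, with chloroquine as positive control. […], 37 °C, and the readout gave IC50.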

[3] = Reversal modification index, ratio of IC50 for chloroquine-resistant Plasmodium falciparum K1 infected in normal type A human erythrocytes to IC50 for chloroquine-sensitive Plasmodium falciparum NF54 infected in normal type A human erythrocytes relative to […]; assay type: functional
Method in brief: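 Reversal modification index taken as the resistance index (IC50 K1/IC50 NF54) of each compound relative to the resistance index of chloroquine.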

[4] = Resistance index, ratio of IC50 for chloroquine-resistant Plasmodium falciparum K1 infected in normal type A human erythrocytes to IC50 for chloroquine-sensitive Plasmodium falciparum NF54 infected in normal type A human erythrocytes; assay type: functional
Method in brief: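 Resistance index computed as IC50 against K1 divided by IC50 against NF54, both from the pLDH assay.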

[5] = system: Plasmodium falciparum; test: Antimalarial activity against chloroquine-resistant Plasmodium falciparum K1 infected in normal type A human erythrocytes incubated for 72 hrs by spectrophotometry based parasite lactate dehydrogenase assay; assay type: functional, organism-based; conditions: K1, 72 h; method in brief: as §1
[6] = system: CHO; test: Cytotoxicity against CHO cells by MTT assay; assay type: cell-based; conditions: Cricetulus griseus
Method in brief: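 Chinese hamster ovary cell growth and survival read by viable-cell reduction of yellow MTT to purple-blue formazan. IC50 derived. Emetine served as the cytotoxic reference drug.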

[7] = Aqueous stability of the compound in pH 4.5 HEPES-buffer at 1 mg/ml at 37 degC after 72 hrs by UV spectroscopic method; assay type: physicochemical; conditions: pH 4.5, 72 h
Method in brief: (§2)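 Test compound at 1 mg/ml in aqueous HEPES-containing buffer, held at 37 °C for 72 h to check for degradation. pH 7.4 matches the pLDH antimalarial assay medium. pH 4.5 approximates the parasite's acidic digestive vacuole. Conditions mirror the pLDH assay procedure.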

[8] = Aqueous stability of the compound in pH 7.4 HEPES-buffer at 1 mg/ml at 37 degC after 72 hrs by UV spectroscopic method; assay type: physicochemical; conditions: pH 7.4, 72 h; method in brief: as §2
[9] = system: Plasmodium falciparum; test: Potency index, ratio of IC50 for […] to IC50 for test compound for antimalarial activity against chloroquine-resistant Plasmodium falciparum K1 infected in normal type A human erythrocytes incubated for 72 hrs by spectrophotometry based parasite lactate dehydrogenase assay; assay type: functional

| Compound | selectivity ratio [1] | IC50 [2] [nM] | Ratio IC50 [3] | Ratio IC50 [4] | IC50 [5] [nM] | IC50 [6] [nM] | Stability [7] | Stability [8] | Ratio IC50 [9] |
| --- | --- | --- | --- | --- | --- | --- | --- | --- | --- |
| OC12C3C4CC5C6C4C1C6C(C53)N2CCNc1ccnc2cc(Cl)ccc12 (centres undefined) | 131 | 9.84 | 5.22 | 7.36 | 72.6 |  |  |  |  |
| OC12CC3CC(CC(C3)N1CCCCCCNc1ccnc3cc(Cl)ccc13)C2 | 285 | 112 | 10.09 | 3.81 | 284 | 80800 |  |  |  |
| Clc1ccc2c(NCCCN=C3C4CC5CC(C4)CC3C5)ccnc2c1 | 346 | 5 | 2.4 |  | 192 | 66400 | Unstable | Stable |  |
| Clc1ccc2c(NCCCCCCN=C3C4CC5CC(C4)CC3C5)ccnc2c1 | 104 | 113 | 2.74 | 14.02 | 1580 | > 103000 |  |  |  |
| OC12CC3CC(CC(C3)N1CCCCNc1ccnc3cc(Cl)ccc13)C2 | 191 | 33.9 | 6.59 | 5.84 | 198 | 37900 |  |  |  |
| Clc1ccc2c(NCCN=C3C4CC5CC(C4)CC3C5)ccnc2c1 | 1050 | 26.3 | 10.8 | 3.56 | 93.8 | 98500 |  |  | 3 - 4 |
| Clc1ccc2c(NCCCCN=C3C4CC5CC(C4)CC3C5)ccnc2c1 | 73 | 108 | 5.32 | 7.23 | 784 | 57100 |  |  |  |
| OC12CC3CC(CC(C3)N1CCNc1ccnc3cc(Cl)ccc13)C2 | > 2820 | 46.9 | 18.23 | 2.11 | 98.9 | > 279000 |  |  | 3 - 4 |
| OC12CC3CC(CC(C3)N1CCCNc1ccnc3cc(Cl)ccc13)C2 | 467 | 22.3 | 8.86 | 4.34 | 96.8 | 45200 |  |  | 3 - 4 |
| CCN(CC)CCCC(C)Nc1ccnc2cc(Cl)ccc12 (centres undefined) [CHLOROQUINE] |  |  |  |  |  | 57800 |  |  |  |
| CC[C@H]1CN2CCc3cc(OC)c(OC)cc3[C@@H]2C[C@@H]1C[C@H]1NCCc2cc(OC)c(OC)cc21 [EMETINE] |  |  |  |  |  | 130 |  |  |  |
